Results taken from ChEMBL document CHEMBL4680065, “Pharmacophore-based screening of diamidine small molecule inhibitors for protein arginine methyltransferases” (RSC Med Chem, 2021).

Key:
[1] = molecular target: T1, Histone-lysine N-methyltransferase EHMT2 (Homo sapiens) (UniProt Q96KQ7); assay: Inhibition of recombinant His-tagged human G9a expressed in Escherichia coli BL21 (DE3) assessed as residual activity at 10 uM using biotin-labeled histone H3-20 peptide as substrate incubated for 30 mins in presence of [3H]-SAM cofactor by scintillation proximity assay relative to control
T1 sequence (whole entry): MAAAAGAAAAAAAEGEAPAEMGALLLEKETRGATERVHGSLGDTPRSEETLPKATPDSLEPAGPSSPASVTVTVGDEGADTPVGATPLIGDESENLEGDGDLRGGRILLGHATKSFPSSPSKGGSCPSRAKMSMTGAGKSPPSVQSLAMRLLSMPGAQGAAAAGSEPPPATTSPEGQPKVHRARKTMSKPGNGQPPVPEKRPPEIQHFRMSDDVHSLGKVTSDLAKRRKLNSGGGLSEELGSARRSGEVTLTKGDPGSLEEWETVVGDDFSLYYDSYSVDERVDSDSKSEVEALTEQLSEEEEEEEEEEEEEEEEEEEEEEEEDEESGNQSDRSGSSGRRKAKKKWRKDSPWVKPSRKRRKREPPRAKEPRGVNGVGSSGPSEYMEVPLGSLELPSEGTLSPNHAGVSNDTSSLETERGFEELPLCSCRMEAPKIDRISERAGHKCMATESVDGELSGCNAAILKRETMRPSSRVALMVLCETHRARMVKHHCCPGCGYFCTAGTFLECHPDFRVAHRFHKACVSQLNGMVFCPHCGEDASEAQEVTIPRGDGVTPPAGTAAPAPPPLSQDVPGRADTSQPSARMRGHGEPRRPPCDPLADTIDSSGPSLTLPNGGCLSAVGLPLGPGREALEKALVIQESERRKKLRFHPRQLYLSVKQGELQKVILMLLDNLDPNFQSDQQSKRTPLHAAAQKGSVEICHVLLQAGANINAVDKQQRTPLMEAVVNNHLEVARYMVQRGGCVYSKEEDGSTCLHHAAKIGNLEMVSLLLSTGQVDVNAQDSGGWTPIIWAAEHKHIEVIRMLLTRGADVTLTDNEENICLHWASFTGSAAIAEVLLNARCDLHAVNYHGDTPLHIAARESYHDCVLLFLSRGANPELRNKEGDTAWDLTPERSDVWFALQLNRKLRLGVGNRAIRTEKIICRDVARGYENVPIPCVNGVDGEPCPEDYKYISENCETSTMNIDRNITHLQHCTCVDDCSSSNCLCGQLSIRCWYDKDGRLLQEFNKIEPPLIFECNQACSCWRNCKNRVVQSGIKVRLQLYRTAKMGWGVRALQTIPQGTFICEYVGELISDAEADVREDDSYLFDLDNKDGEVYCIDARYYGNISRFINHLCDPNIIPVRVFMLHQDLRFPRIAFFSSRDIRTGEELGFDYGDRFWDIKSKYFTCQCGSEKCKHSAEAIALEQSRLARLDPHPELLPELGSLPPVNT
In short: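 Single-point profiling used 10 μM inhibitor added to the enzyme, [3H]-SAM and substrate mixture. Methylated substrate was quantified by scintillation proximity assay. Reactions were held at initial rate, with yield under 10% and substrate near Km. Enzyme, [3H]-SAM and substrate final levels are given in the supplement.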

[2] = tested on: K562; assay: Antiproliferative activity against human K562 cells assessed as inhibition of cell growth measured after 72 hrs by CellTiter-Glo assay; type: functional, cell-based; conditions: K562, 72 h
In short: (§1)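 Cells were cultured with the test agent, serially diluted, for 72 h. The control received the same amount of DMSO. Cell viability was then measured, and IC50 values were taken from sensitivity curves.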

[3] = tested on: HEL; assay: Antiproliferative activity against human HEL cells assessed as inhibition of cell growth measured after 72 hrs by CellTiter-Glo assay; type: functional, cell-based; in short: as §1
[4] = molecular target: Protein arginine N-methyltransferase 8 (Homo sapiens, UniProt Q9NR22); assay: Inhibition of recombinant His-tagged human PRMT8 expressed in Escherichia coli BL21 (DE3) using biotin-labeled histone H4-20 peptide as substrate incubated for 8 mins in presence of [3H]-SAM cofactor by scintillation proximity assay
In short: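 The inhibitor was serially diluted and added to the enzyme, [3H]-SAM and substrate mixture, and methylated substrate was quantified by scintillation proximity assay. Reactions were held at initial rate, with yield under 10% and substrate near Km. PRMT3, PRMT8 and G9a were His-tagged human proteins, and PRMT7 was GST-tagged, all expressed in E. coli and affinity-purified.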

Sequence of Protein arginine N-methyltransferase 8 (Q9NR22 whole entry): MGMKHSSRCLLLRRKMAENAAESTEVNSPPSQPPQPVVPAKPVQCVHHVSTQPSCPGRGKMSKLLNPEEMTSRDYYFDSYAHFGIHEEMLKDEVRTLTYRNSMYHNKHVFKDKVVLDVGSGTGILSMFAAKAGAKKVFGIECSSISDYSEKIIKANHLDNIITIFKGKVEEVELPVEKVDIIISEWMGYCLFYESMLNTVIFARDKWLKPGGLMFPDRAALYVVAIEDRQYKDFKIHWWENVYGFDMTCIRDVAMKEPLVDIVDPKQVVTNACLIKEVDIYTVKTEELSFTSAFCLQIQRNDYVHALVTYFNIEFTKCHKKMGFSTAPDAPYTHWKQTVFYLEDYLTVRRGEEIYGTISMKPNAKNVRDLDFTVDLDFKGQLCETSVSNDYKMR

## N=C(N)c1ccc(Nc2ccc(-c3cc4ccc(C(=N)N)cc4[nH]3)cc2)cc1
[1]
  Activity: 10.5%
[2]
  IC50: 1080 nM
[3]
  IC50: 2270 nM
[4]
  IC50: 8200 nM
